Source: ChEMBL document CHEMBL1629583, “Establishment of in vitro susceptibility testing methodologies and comparative activities of piperacillin in combination with the penem {beta}-lactamase inhibitor BLI-489” (2009)

Assays:
Assay type in all cases: functional
Haemophilus influenzae = test: Antimicrobial activity against beta-lactamase-producing Haemophilus influenzae clinical isolate after 18 to 22 hrs by broth microdilution method in presence of beta-lactamase inhibitor Tazobactam
Outline: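 […] was used for CLSI broth microdilution with piperacillin-tazobactam. Inoculum was 10^5 CFU/ml, incubated 18 to 22 h at 35°C in ambient air. MIC was the lowest concentration with no growth visible to the unaided eye.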

Enterococcus faecalis = test: Antimicrobial activity against Enterococcus faecalis clinical isolate after 18 to 22 hrs by broth microdilution method in presence of beta-lactamase inhibitor Tazobactam
Outline: (§1)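 CLSI broth microdilution in Mueller-Hinton II broth. Antibiotic in serial dilution with the β-lactamase inhibitor held at a constant 4 μg/ml. Inoculum 10^5 CFU/ml. Incubated 18 to 22 h at 35°C in ambient air.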

Streptococcus pneumoniae = test: Antimicrobial activity against penicillin-resistant Streptococcus pneumoniae clinical isolate after 18 to 22 hrs by broth microdilution method in presence of beta-lactamase inhibitor BLI-489
Outline: as §1, with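 “broth with 5% lysed horse blood.” for “broth.”, “air. MIC is the lowest concentration with no growth visible to the eye.” for “air.”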

Enterococcus gallinarum = test: Antimicrobial activity against Enterococcus gallinarum clinical isolate after 18 to 22 hrs by broth microdilution method in presence of beta-lactamase inhibitor Tazobactam
Outline: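 Piperacillin-tazobactam was tested by CLSI broth microdilution in Mueller-Hinton II broth against clinical isolates. Inoculum was 10^5 CFU/ml, with 18 to 22 h incubation at 35°C in ambient air. MIC was read as the lowest concentration completely inhibiting visible growth.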

Streptococcus pyogenes = test: Antimicrobial activity against Streptococcus pyogenes clinical isolate after 18 to 22 hrs by broth microdilution method in presence of beta-lactamase inhibitor BLI-489
Outline: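 Streptococci were tested by CLSI broth microdilution in Mueller-Hinton II broth plus 5% lysed horse blood. Piperacillin dilutions contained a constant 4 μg/ml BLI-489. Inoculum was 10^5 CFU/ml, incubated 18 to 22 h at 35°C in air. MIC was the lowest concentration with no visible growth.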

Escherichia coli = test: Antimicrobial activity against class A extended spectrum beta-lactamase- producing Escherichia coli clinical isolate after 18 to 22 hrs by broth microdilution method in presence of beta-lactamase inhibitor BLI-489
Outline: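 Piperacillin serially diluted with BLI-489 held at a constant 4 μg/ml, by CLSI broth microdilution in Mueller-Hinton II broth. Inoculum was 10^5 CFU/ml. Plates were incubated 18 to 22 h at 35°C in ambient air. MIC was the lowest concentration completely inhibiting growth seen by the unaided eye.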

Klebsiella aerogenes = test: Antimicrobial activity against Enterobacter aerogenes clinical isolate after 18 to 22 hrs by broth microdilution method in presence of beta-lactamase inhibitor BLI-489
Outline: (§2)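 CLSI broth microdilution in Mueller-Hinton II broth. Piperacillin serial dilutions were combined with BLI-489 held constant at 4 μg/ml. Inoculum was 10^5 CFU/ml. Plates were incubated 18 to 22 h at 35°C in ambient air. MIC was the lowest concentration completely inhibiting growth seen by the unaided eye. Piperacillin-tazobactam interpretive criteria were applied.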

Klebsiella pneumoniae [1] = test: Antimicrobial activity against Klebsiella pneumoniae clinical isolate after 18 to 22 hrs by broth microdilution method in presence of beta-lactamase inhibitor BLI-489
Outline: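 CLSI broth microdilution in Mueller-Hinton II broth. Serial dilutions of piperacillin were tested with BLI-489 held at a constant 4 μg/ml. Inoculum was 10^5 CFU/ml. Plates were incubated 18 to 22 h at 35°C in ambient air. MIC was the lowest concentration giving complete growth inhibition by unaided eye.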

Klebsiella pneumoniae [2] = test: Antimicrobial activity against AmpC- producing Klebsiella pneumoniae clinical isolate after 18 to 22 hrs by broth microdilution method in presence of beta-lactamase inhibitor BLI-489; outline: as §2

CCN1CCN(C(=O)N[C@@H](C(=O)N[C@@H]2C(=O)N3[C@@H]2SC(C)(C)[C@@H]3C(=O)O)c2ccccc2)C(=O)C1=O [PIPERACILLIN]
MIC50 (Haemophilus influenzae): 0.008 µg/mL | MIC90 (Haemophilus influenzae): 0.03 µg/mL | MIC (Enterococcus faecalis): 2 µg/mL | MIC50 (Enterococcus faecalis): 2 µg/mL | MIC90 (Enterococcus faecalis): 4 µg/mL | MIC50 (Streptococcus pneumoniae): 2 µg/mL | MIC90 (Streptococcus pneumoniae): 4 µg/mL | MIC50 (Enterococcus gallinarum): 4 µg/mL | MIC90 (Enterococcus gallinarum): 16 µg/mL | MIC (Streptococcus pyogenes): ≤ 0.004 µg/mL | MIC50 (Streptococcus pyogenes): ≤ 0.004 µg/mL | MIC90 (Streptococcus pyogenes): ≤ 0.004 µg/mL | MIC50 (Escherichia coli): 64 µg/mL | MIC90 (Escherichia coli): 128 µg/mL | MIC50 (Klebsiella aerogenes): 2 µg/mL | MIC90 (Klebsiella aerogenes): 64 µg/mL | MIC50 (Klebsiella pneumoniae [1]): 2 µg/mL | MIC90 (Klebsiella pneumoniae [1]): 8 µg/mL | MIC50 (Klebsiella pneumoniae [2]): 16 µg/mL | MIC90 (Klebsiella pneumoniae [2]): > 128 µg/mL
